Data published in ChEMBL document CHEMBL1135657, “Novel dual inhibitors of AChE and MAO derived from hydroxy aminoindan and phenethylamine as potential treatment for Alzheimer's disease” (J Med Chem, 2002).

Legend:
Butyrylcholinesterase [1] = target: T1, Butyrylcholinesterase (Equus caballus, UniProt Q9N1N9); test: In vitro inhibitory concentration against Butyrylcholinesterase of horse serum; value ranges from 0.71-0.86
Procedure, shortened: (§1)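 Ellman assay followed, with 200 µM butyrylthiocholine as substrate. Runs were in triplicate with four-point dose-response curves. IC50 and fiducial limits came from log concentration versus % inhibition.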

[2] = target: T2, Amine oxidase [flavin-containing] B (Rattus norvegicus, UniProt P19643); test: In vitro inhibitory concentration against Monoamine oxidase B of rat brain homogenates; format: tissue-based
T2 sequence (P19643 whole entry): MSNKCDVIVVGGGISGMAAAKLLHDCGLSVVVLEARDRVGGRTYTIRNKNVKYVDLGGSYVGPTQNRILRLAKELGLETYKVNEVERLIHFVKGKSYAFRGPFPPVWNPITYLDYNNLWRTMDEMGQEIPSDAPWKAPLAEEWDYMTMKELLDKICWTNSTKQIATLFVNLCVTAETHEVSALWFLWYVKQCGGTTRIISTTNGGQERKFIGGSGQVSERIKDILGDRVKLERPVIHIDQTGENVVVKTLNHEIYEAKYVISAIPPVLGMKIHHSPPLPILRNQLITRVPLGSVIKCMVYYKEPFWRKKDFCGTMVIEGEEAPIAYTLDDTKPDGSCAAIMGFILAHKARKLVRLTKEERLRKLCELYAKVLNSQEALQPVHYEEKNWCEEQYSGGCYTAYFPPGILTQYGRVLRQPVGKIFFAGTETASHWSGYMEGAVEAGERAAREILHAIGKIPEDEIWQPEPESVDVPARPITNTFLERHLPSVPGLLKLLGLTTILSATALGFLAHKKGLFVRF

[3] = target: T3, Amine oxidase [flavin-containing] A (Rattus norvegicus, UniProt P21396); test: In vitro inhibitory concentration against Monoamine oxidase A of rat brain homogenates; value ranges from 1.8-2.4; format: tissue-based
T3 sequence (P21396 whole entry): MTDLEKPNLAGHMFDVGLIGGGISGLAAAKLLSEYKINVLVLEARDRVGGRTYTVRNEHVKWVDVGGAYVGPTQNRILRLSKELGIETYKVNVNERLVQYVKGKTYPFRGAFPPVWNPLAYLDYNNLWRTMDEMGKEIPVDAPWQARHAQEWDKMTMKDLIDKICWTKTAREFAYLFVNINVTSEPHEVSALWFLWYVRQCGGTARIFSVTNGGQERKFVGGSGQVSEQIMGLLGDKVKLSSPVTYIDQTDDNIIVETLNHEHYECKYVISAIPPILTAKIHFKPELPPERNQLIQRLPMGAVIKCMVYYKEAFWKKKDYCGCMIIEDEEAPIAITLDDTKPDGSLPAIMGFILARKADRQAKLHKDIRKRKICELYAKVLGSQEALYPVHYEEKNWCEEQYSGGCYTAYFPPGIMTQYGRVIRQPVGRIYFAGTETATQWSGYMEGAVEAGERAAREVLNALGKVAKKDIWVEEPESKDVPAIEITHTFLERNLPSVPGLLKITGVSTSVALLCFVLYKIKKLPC

Acetylcholinesterase [4] = target: T4, Acetylcholinesterase (Homo sapiens, UniProt P22303); test: In vitro inhibitory concentration against purified Acetylcholinesterase of human erythrocytes; value ranges from 2.2-10.1
[5] = target: T3, Amine oxidase [flavin-containing] A; test: In vitro inhibitory concentration against Monoamine oxidase A of rat brain homogenates; value ranges from 0.005-0.012; format: tissue-based
[6] = target: T3, Amine oxidase [flavin-containing] A; test: In vitro inhibitory concentration against Monoamine oxidase A of rat brain homogenates; value ranges from 0.5-1.6; format: tissue-based
[7] = target: T2, Amine oxidase [flavin-containing] B; test: In vitro inhibitory concentration against Monoamine oxidase B of rat brain homogenates; value ranges from 0.7-1.3; format: tissue-based
[8] = target: T3, Amine oxidase [flavin-containing] A; test: In vitro inhibitory concentration against Monoamine oxidase A of rat brain homogenates; format: tissue-based
Butyrylcholinesterase [9] = target: T1, Butyrylcholinesterase; test: In vitro inhibitory concentration against Butyrylcholinesterase of horse serum; value ranges from […]; procedure, shortened: as §1
Acetylcholinesterase [10] = target: T4, Acetylcholinesterase; test: In vitro inhibitory concentration against purified Acetylcholinesterase of human erythrocytes; value ranges from 3.87-11.9
Acetylcholinesterase [11] = target: T4, Acetylcholinesterase; test: In vitro inhibitory concentration against purified Acetylcholinesterase of human erythrocytes; value ranges from 7.3-50.4
[12] = target: T3, Amine oxidase [flavin-containing] A; test: In vitro inhibitory concentration against Monoamine oxidase A of rat brain homogenates; value ranges from 0.5-1.4; format: tissue-based
[13] = target: T2, Amine oxidase [flavin-containing] B; test: In vitro inhibitory concentration against Monoamine oxidase B of rat brain homogenates; value ranges from 0.4-1.3; format: tissue-based
[14] = target: T3, Amine oxidase [flavin-containing] A; test: In vitro inhibitory concentration against Monoamine oxidase A of rat brain homogenates; value ranges from 230-820; format: tissue-based
Butyrylcholinesterase [15] = target: T1, Butyrylcholinesterase; test: In vitro inhibitory concentration against Butyrylcholinesterase of horse serum; value ranges from 0.23-0.26; procedure, shortened: as §1
Acetylcholinesterase [16] = target: T4, Acetylcholinesterase; test: In vitro inhibitory concentration against purified Acetylcholinesterase of human erythrocytes; value ranges from 0.16-0.18
Butyrylcholinesterase [17] = target: T1, Butyrylcholinesterase; test: In vitro inhibitory concentration against Butyrylcholinesterase of horse serum; value ranges from 0.22-1.54; procedure, shortened: as §1
[18] = target: T2, Amine oxidase [flavin-containing] B; design: species or system Brain
[19] = target: T3, Amine oxidase [flavin-containing] A; test: In vitro inhibitory concentration against Monoamine oxidase A of rat brain homogenates; value ranges from 1.7-3.9; format: tissue-based
[20] = target: T3, Amine oxidase [flavin-containing] A; test: In vitro inhibitory concentration against Monoamine oxidase A of rat brain homogenates; value ranges from 4.3-7.3; format: tissue-based
Acetylcholinesterase [21] = target: T4, Acetylcholinesterase; test: In vitro inhibitory concentration against purified Acetylcholinesterase of human erythrocytes; value ranges from […]-[…]
Butyrylcholinesterase [22] = target: T1, Butyrylcholinesterase; test: In vitro inhibitory concentration against Butyrylcholinesterase of horse serum; value ranges from 1.63-2.45; procedure, shortened: as §1
Butyrylcholinesterase [23] = target: T1, Butyrylcholinesterase; test: In vitro inhibitory concentration against Butyrylcholinesterase of horse serum; value ranges from 4.8-73.9; procedure, shortened: as §1
Acetylcholinesterase [24] = target: T4, Acetylcholinesterase; test: In vitro inhibitory concentration against purified Acetylcholinesterase of human erythrocytes; value ranges from 2.0-15.2
Acetylcholinesterase [25] = target: T4, Acetylcholinesterase; test: In vitro inhibitory concentration against purified Acetylcholinesterase of human erythrocytes; value ranges from 2.2-6.4
Acetylcholinesterase [26] = target: T4, Acetylcholinesterase; test: In vitro inhibitory concentration against purified Acetylcholinesterase of human erythrocytes; value ranges from 4.6-25.8
[27] = target: T3, Amine oxidase [flavin-containing] A; test: In vitro inhibitory concentration against Monoamine oxidase A of rat brain homogenates; value ranges from 0.47; format: tissue-based
[28] = target: T3, Amine oxidase [flavin-containing] A; test: In vitro inhibitory concentration against Monoamine oxidase A of rat brain homogenates; value ranges from 0.28-0.34; format: tissue-based
Acetylcholinesterase [29] = target: T4, Acetylcholinesterase; test: In vitro inhibitory concentration against purified Acetylcholinesterase of human erythrocytes; value ranges from 1.66-3.14
Acetylcholinesterase [30] = target: T4, Acetylcholinesterase; test: In vitro inhibitory concentration against purified Acetylcholinesterase of human erythrocytes; value ranges from 33.2-96.7
Acetylcholinesterase [31] = target: T4, Acetylcholinesterase; test: In vitro inhibitory concentration against purified Acetylcholinesterase of human erythrocytes; value ranges from 13.6-198
Butyrylcholinesterase [32] = target: T1, Butyrylcholinesterase; test: In vitro inhibitory concentration against Butyrylcholinesterase of horse serum; value ranges from 2.77-15.4; procedure, shortened: as §1
Acetylcholinesterase [33] = target: T4, Acetylcholinesterase
[34] = target: T2, Amine oxidase [flavin-containing] B; test: In vitro inhibitory concentration against Monoamine oxidase B of rat brain homogenates; value ranges from 77-123
[35] = target: T3, Amine oxidase [flavin-containing] A; test: In vitro inhibitory concentration against Monoamine oxidase A of rat brain homogenates; value ranges from 75-240; format: tissue-based
Acetylcholinesterase [36] = target: T4, Acetylcholinesterase; test: In vitro inhibitory concentration against purified Acetylcholinesterase of human erythrocytes
Acetylcholinesterase [37] = target: T4, Acetylcholinesterase; test: In vitro inhibitory concentration against purified Acetylcholinesterase of human erythrocytes; value ranges from 8.6-49.9
[38] = target: T3, Amine oxidase [flavin-containing] A; test: In vitro inhibitory concentration against Monoamine oxidase A of rat brain homogenates; value ranges from 560-1000; format: tissue-based
Butyrylcholinesterase [39] = target: T1, Butyrylcholinesterase
[40] = target: T2, Amine oxidase [flavin-containing] B; test: In vitro inhibitory concentration against Monoamine oxidase B of rat brain homogenates; value ranges from 200-1400; format: tissue-based
Acetylcholinesterase [41] = target: T4, Acetylcholinesterase; test: In vitro inhibitory concentration against purified Acetylcholinesterase of human erythrocytes; value ranges from 6.4-45.9
[42] = target: T3, Amine oxidase [flavin-containing] A; test: In vitro inhibitory concentration against Monoamine oxidase A of rat brain homogenates; value ranges from 170-340; format: tissue-based
[43] = target: T2, Amine oxidase [flavin-containing] B; test: In vitro inhibitory concentration against Monoamine oxidase B of rat brain homogenates; value ranges from 360-470; format: tissue-based
Butyrylcholinesterase [44] = target: T1, Butyrylcholinesterase; test: In vitro inhibitory concentration against Butyrylcholinesterase of horse serum; value ranges from 6.3-52.4; procedure, shortened: as §1
Butyrylcholinesterase [45] = target: T1, Butyrylcholinesterase; test: In vitro inhibitory concentration against Butyrylcholinesterase of horse serum; value ranges from 5.02-12.2; procedure, shortened: as §1
Acetylcholinesterase [46] = target: T4, Acetylcholinesterase; test: In vitro inhibitory concentration against purified Acetylcholinesterase of human erythrocytes; value ranges from 7.81-39.2

T4 sequence (P22303 whole entry): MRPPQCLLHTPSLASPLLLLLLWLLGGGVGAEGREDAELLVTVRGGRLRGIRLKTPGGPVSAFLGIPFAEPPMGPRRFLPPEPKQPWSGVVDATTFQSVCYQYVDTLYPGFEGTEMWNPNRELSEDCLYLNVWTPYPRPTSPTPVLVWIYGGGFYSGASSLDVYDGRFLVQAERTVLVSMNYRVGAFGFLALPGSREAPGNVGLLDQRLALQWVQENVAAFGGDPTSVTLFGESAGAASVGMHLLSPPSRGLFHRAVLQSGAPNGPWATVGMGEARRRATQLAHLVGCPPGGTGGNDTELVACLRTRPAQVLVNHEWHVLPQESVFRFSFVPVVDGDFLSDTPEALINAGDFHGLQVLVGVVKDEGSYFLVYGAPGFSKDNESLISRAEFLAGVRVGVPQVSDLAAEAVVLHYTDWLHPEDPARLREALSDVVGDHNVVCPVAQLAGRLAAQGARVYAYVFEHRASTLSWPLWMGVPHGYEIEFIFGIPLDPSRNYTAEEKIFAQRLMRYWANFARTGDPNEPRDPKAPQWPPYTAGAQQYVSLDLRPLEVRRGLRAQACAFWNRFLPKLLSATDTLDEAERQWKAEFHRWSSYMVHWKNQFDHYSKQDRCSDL
T1 sequence (Q9N1N9 whole entry): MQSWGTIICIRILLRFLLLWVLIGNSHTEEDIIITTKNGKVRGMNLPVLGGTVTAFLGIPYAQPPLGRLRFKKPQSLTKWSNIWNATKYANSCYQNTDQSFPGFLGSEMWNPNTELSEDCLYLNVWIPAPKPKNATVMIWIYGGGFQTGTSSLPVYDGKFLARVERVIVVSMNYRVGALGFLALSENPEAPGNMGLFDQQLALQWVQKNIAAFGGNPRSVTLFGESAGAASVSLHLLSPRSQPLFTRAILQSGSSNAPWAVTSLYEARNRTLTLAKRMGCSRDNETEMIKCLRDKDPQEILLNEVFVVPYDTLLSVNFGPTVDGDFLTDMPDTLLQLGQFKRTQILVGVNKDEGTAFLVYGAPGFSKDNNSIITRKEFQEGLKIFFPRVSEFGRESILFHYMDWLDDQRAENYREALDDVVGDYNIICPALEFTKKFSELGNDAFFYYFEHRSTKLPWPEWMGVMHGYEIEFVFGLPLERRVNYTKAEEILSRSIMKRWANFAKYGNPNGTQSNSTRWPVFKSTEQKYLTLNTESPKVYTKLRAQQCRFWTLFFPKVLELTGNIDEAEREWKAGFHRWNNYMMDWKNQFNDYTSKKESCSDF

Compound: C#CCNC1CCc2ccc(OC(=O)N(C)C)cc2C1 (stereo not given)
- IC50 (Butyrylcholinesterase [1]): 0.77 µM
- IC50 [2]: 1000 µM
- IC50 [3]: 2 µM
- IC50 (Acetylcholinesterase [4]): 4.1 µM

Compound: C#CCN(C)C1CCc2c(O)cccc21 (stereo not given)
- IC50 [5]: 0.008 µM

Compound: C#CCNC1CCc2c(O)cccc21 (stereo not given)
- IC50 [6]: 0.9 µM
- IC50 [7]: 0.9 µM

Compound: CCN(C)C(=O)Oc1ccc2c(c1)C(N)CCC2 (stereo not given)
- IC50 [8]: 1000 µM
- IC50 (Butyrylcholinesterase [9]): 5.41 µM
- IC50 (Acetylcholinesterase [10]): 6.22 µM

Compound: C#CCN(C)CCc1cccc(OC(=O)N(C)CC)c1
- IC50 (Acetylcholinesterase [11]): 16.6 µM
- IC50 [12]: 0.8 µM
- IC50 [13]: 0.8 µM

Compound: C#CC(C)NCCc1cccc(OC(=O)N(C)C)c1 (stereo not given)
- IC50 [14]: 440 µM
- IC50 (Butyrylcholinesterase [15]): 0.24 µM
- IC50 (Acetylcholinesterase [16]): 0.17 µM
- IC50 [2]: > 1000 µM

Compound: C#CCNCCc1cccc(OC(=O)N(C)CC)c1
- IC50 (Butyrylcholinesterase [17]): 0.54 µM
- IC50 [18]: 7.8 µM
- IC50 [19]: 2.6 µM

Compound: CCN(C)C(=O)Oc1ccc2c(c1)[C@H](N)CC2
- IC50 [20]: 5.6 µM
- IC50 (Acetylcholinesterase [21]): 6.14 µM
- IC50 [2]: > 1000 µM
- IC50 (Butyrylcholinesterase [22]): 1.96 µM

Compound: C#CCN[C@H]1CCc2ccc(OC(=O)N(C)CCC)cc21
- IC50 [8]: > 1000 µM
- IC50 (Butyrylcholinesterase [23]): 12.4 µM
- IC50 (Acetylcholinesterase [24]): 8.5 µM
- IC50 [2]: > 1000 µM

Compound: C#CCN(C)[C@@H](C)Cc1cccc(OC(=O)N(C)CCCCCC)c1
- IC50 (Acetylcholinesterase [25]): 3.4 µM

Compound: C#CCN[C@H]1CCc2ccc(OC(=O)N(C)CCCC)cc21
- IC50 (Acetylcholinesterase [26]): 9.3 µM

Compound: C#CCNC1CCc2ccc(O)cc21 (stereo not given)
- IC50 [27]: 0.67 µM

Compound: C#CCN[C@@H]1CCc2ccc(O)cc21
- IC50 [28]: 0.3 µM

Compound: CN(C)C(=O)Oc1ccc2c(c1)C(N(C)C)CC2 (stereo not given)
- IC50 (Acetylcholinesterase [29]): 2.15 µM

Compound: C#CCNC1CCc2cccc(OC(=O)N(C)CCC)c21 (stereo not given)
- IC50 (Acetylcholinesterase [30]): 45.8 µM

Compound: C#CCNC1CCc2ccc(OC(=O)N(C)C3CCCCC3)cc21 (stereo not given)
- IC50 (Acetylcholinesterase [31]): 41.2 µM
- IC50 (Butyrylcholinesterase [32]): 5.56 µM

Compound: C#CCNC1CCc2c(Cl)cc(OC(=O)N(C)CC)cc21 (stereo not given)
- IC50 (Acetylcholinesterase [33]): 25.5 µM

Compound: C#CCNC1CCc2ccc(OC(=S)N(C)C)cc21 (stereo not given)
- IC50 [34]: 98 µM
- IC50 [35]: 130 µM
- IC50 (Acetylcholinesterase [36]): > 500 µM

Compound: C#CCN(CC)C1CCc2ccc(OC(=O)N(C)C)cc21 (stereo not given)
- IC50 (Acetylcholinesterase [37]): 17.9 µM

Compound: C#CCNC1CCc2ccc(OC(=O)N(C)C)cc21 (stereo not given)
- IC50 [38]: 750 µM
- IC50 (Butyrylcholinesterase [39]): 2.07 µM
- IC50 [40]: 530 µM

Compound: C#CCNC1CCc2ccc(OC(=O)N(C)CCC)cc21 (stereo not given)
- IC50 (Acetylcholinesterase [41]): 14.6 µM
- IC50 [42]: 240 µM
- IC50 [43]: 410 µM
- IC50 (Butyrylcholinesterase [44]): 14.8 µM

Compound: C#CCNC1CCc2ccc(OC(=O)N(C)CCCCCC)cc21 (stereo not given)
- IC50 (Butyrylcholinesterase [45]): 7.5 µM
- IC50 (Acetylcholinesterase [46]): 15.7 µM
